pIC50, pKd, pKi: −log10 of the molar value. Activity calls are given as the source filed them. The calls are words filed in the database; no cut-off is given here.

The target in data set [1] is T1, Indoleamine 2,3-dioxygenase 1 (Homo sapiens, UniProt P14902). Kind of data set: Inhibition of human recombinant IDO1 using L-tryptophan as substrate.
Target sequence in this assay (P14902 whole entry): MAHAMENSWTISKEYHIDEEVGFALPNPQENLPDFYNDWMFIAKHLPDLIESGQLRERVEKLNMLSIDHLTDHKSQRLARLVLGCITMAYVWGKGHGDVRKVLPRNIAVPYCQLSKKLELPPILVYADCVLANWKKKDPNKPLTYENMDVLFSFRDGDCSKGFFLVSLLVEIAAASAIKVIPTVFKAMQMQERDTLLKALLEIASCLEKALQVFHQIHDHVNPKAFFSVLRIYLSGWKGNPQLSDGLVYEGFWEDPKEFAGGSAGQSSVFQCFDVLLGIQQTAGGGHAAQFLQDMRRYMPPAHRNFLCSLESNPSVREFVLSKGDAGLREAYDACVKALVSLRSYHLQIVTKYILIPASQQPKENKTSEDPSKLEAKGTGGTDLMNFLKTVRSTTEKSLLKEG
The nature of data set [2]: DPPH radical scavenging activity assessed as reducing ability at […] after 30 mins by spectrophotometry. In kind it is physicochemical. To be noted: 0.5 h. In a few lines:
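Tryptanthrins at 5, 10, 20, 40, 80 or 160 μM in DMSO (100 μL) mixed with 100 μL DPPH radical (100 μM in ethanol, acetate-buffered pH 5.5). Absorbance at 517 nm read after 30 min gentle shaking in the dark. Ascorbic acid as reference. Triplicates.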
(The DPPH test is a chemical assay of radical scavenging.)

The target in data set [3] is T1, Indoleamine 2,3-dioxygenase 1. Kind of data set: Inhibition of human IDO1 expressed in HEK293 cells assessed as kynurenine release after 5 hrs by spectrophotometry. The data set is classed as cell-based.
Data set [4] shares this target. The data set is described as follows: Competitive inhibition of human recombinant IDO1 using L-tryptophan as substrate.
Target sequence in this assay (P14902 whole entry, looked up): as the sequence (P14902 whole entry) above
Data set [5] shares this target. Kind of data set: Uncompetitive inhibition of human recombinant IDO1 using L-tryptophan as substrate. In a few lines:
(§1)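 Reversibility and inhibition mode taken from kinetic graphical plots of recombinant human IDO-1 activity. The enzyme assay used a methylene blue/ascorbate regeneration system. Ki derived by plotting [S]/V against inhibitor concentration.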
Target sequence in this assay (P14902 whole entry): as above

Data set [6] can be described thus: DPPH radical scavenging activity assessed as reducing ability at 5 to 160 uM after 30 mins by spectrophotometry. To be noted: 0.5 h.
Data set [7] concerns the target T1, Indoleamine 2,3-dioxygenase 1. The data set is described as follows: Mixed competitive inhibition of human recombinant IDO1 using L-tryptophan as substrate. In a few lines:
as §1
Target sequence in this assay (P14902 whole entry): as above

The target is the same in data set [8]. The data set is described as follows: Binding affinity to human IDO1 by SPR assay. The method, boiled down: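 SPR at 25 °C on purified human IDO-1 immobilized on a CM5 sensor chip, compound injected at a series of concentrations. Running buffer PBS with 0.1% dodecylmaltoside, 0.05 mM EDTA and 5% DMSO, pH 7.4. KD taken as the equilibrium dissociation constant from instrument evaluation.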
(Surface plasmon resonance follows binding to a sensor surface in real time, without labels.)
Target sequence in this assay (P14902 whole entry): as above

In data set [9] the test system is Mus musculus. Kind of data set: Upregulation of IDO1 expression in cytoplasm of C57BL/6 mouse tumor allografted with mouse LLC cells at 200 mg/kg, po qd after 14 days by immunohistochemical analysis. On the set-up: dose 200 mg/kg. The data set is classed as functional, organism-based. The method, boiled down: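 LLC allografts in C57BL/6 mice, sc at 2 × 10^6 cells. Oral dosing once daily at 200 mg/kg or 0.5% CMC vehicle from 5 mm tumor diameter for 14 days. Tumors and TDLNs cut into 5 μm sections with heat antigen retrieval. Rabbit Foxp3 Ab (1/100) or mouse IDO-1 Ab (1/50) applied 1 h, then Alexa Fluor secondary 30 min. Nuclei counterstained; imaged at ×200.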

In data set [10] the test system is Mus musculus. The data set is described as follows: Reduction of Foxp3 expression in nucleus of C57BL/6 mouse tumor allografted with mouse LLC cells at 200 mg/kg, po qd after 14 days by immunohistochemical analysis.
Data set [11] relates to Mus musculus. The data set is described as follows: In vivo inhibition of IDO1 in C57BL/6 mouse allografted with mouse LLC cells assessed as kynurenine to tryptophan ratio in plasma at 200 mg/kg, po qd after 14 days by HPLC analysis relative to control. In kind it is functional, organism-based. On the set-up: dose 200 mg/kg. In a few lines:
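C57BL/6 mice, 8 weeks old, given 2 × 10^6 LLC cells sc in right forelimb and randomized to three groups. Oral dosing once daily from 5 mm tumor diameter with 0.5% CMC vehicle or 200 mg/kg. Plasma taken after 14 days. Trp and Kyn measured by HPLC and Kyn/Trp ratio calculated, n = 9−10. One-way ANOVA against vehicle.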

For data set [12], the system named is Lewis lung carcinoma cell line. The data set is described as follows: Antitumor activity against mouse LLC cells allografted in C57BL/6 mouse assessed as reduction in tumor volume at 200 mg/kg, po qd after 14 days. To be noted: 336 h, read-out: TGI. In kind it is functional.

As a reminder, the pIC50 is −log10 of the IC50, conventionally taken in molar units. As for `O=C1c2ccccc2-n2c1nc1ccc(F)cc1c2=O`, in [1], the pIC50 was 3.06.
As to `O=C1O[C@H]([C@@H](O)CO)C(O)=C1O` [ASCORBIC ACID], the outcome in [2] was Active.
For the compound `O=C1c2cc(Cn3cc(-c4ccccc4)nn3)ccc2-n2c1nc1ccc(F)cc1c2=O`, the inhibition result in data set [3] and in [4] was “inactive” each time.
For orientation: pKi means the Ki on a negative log10 scale, so that one unit is a factor of ten. As for `O=C1c2cc(Br)ccc2-n2c1nc1ccccc1c2=O`, in data set [5], the pIC50 is 6.24 and the pKi was 6.41. The negative-log IC50 (pIC50) in data set [3] was 7.27. For the same compound, the Activity result in data set [6] is “Not Active”.
Regarding `O=C1c2cc(F)ccc2N[C@H]2[C@H](O)c3ccccc3N12`, the pIC50 in data set [1] was 3.35.
With `O=C1c2cc([N+](=O)[O-])ccc2-n2c1nc1ccccc1c2=O`, in [5], the pIC50 was 6.99 and the pKi was 7.27. The Activity entry in [6] was “Not Active”.
On to `O=C1c2ccccc2N[C@H]2[C@H](O)c3ccccc3N12`, for which the pIC50 is 4.80 in [5] and 6.11 in data set [3]. Also, the pKi in data set [5] is 5.07.
For the compound `O=C1c2ccc(Cl)cc2-n2c1nc1ccccc1c2=O`, in data set [5], the pIC50 is 4.13 and the pKi is 4.31. For the same compound, the pIC50 in data set [3] was 6.74.
`O=C1c2ccccc2N[C@H]2[C@H](O)c3cc(F)ccc3N12`: the pIC50 in [5] is 5.21; in data set [3], 7.61. Moreover, the pKi in data set [5] is 5.34.
With `Cc1ccc2c(c1)C(=O)c1nc3ccccc3c(=O)n1-2`, in data set [7], the pIC50 is 3.92 and the pKi is 3.66.
Consider `O=C1c2ccccc2-n2c1nc1ccccc1c2=O` [TRYPTANTHRIN], for which the pIC50 in data set [7] was 5.15; in [3] it was 7.27. In [7], the pKi is 5.32. In addition, the Activity entry in [6] is recorded as “Not Active”.
Broadly, the pKd is the Kd on a negative log10 scale, so that one unit is a factor of ten. In the case of `O=C1c2cc(F)ccc2-n2c1nc1ccccc1c2=O`, the negative-log IC50 (pIC50) is 6.27 in data set [5] and 7.64 in data set [3]. For the same compound, the pKi in data set [5] is 6.79. The compound further gave a pKd in data set [8] of 4.33. For the same compound, the outcome in the data set with Mus musculus [9] and with Mus musculus [10] was Active. Further, in the data set with Mus musculus [11], the inhibition result was “Active”. The Activity entry in data set [6] is “Not Active”. Besides, in data set [12], the inhibition in vivo at 200 mg/kg is 62%.
For `O=C1c2c(Cl)cccc2-n2c1nc1ccccc1c2=O`, the negative logarithm of the IC50 (pIC50) was 5.09 in data set [5] and 7.57 in [3]. Further, the pKi in [5] is 5.02. For the same compound, the Activity result in data set [6] was “Not Active”.
With `O=C1c2cc(F)ccc2-n2c1nc1ccc(F)cc1c2=O`, in [5], the pIC50 is 5.57 and the pKi is 5.26. Besides, the negative-log IC50 (pIC50) in [3] is 6.33.

(Values after ChEMBL document CHEMBL3085691, “Discovery of tryptanthrin derivatives as potent inhibitors of indoleamine 2,3-dioxygenase with therapeutic activity in Lewis lung cancer (LLC) tumor-bearing mice” (J Med Chem, 2013).)
